Reference: ChEMBL document CHEMBL1773037, “Evaluation of superior BACE1 cleavage sequences containing unnatural amino acids” (Bioorg Med Chem, 2011)
Activity calls are given as the source filed them. No cut-off for these calls is given here. Non-standard residues stand in square brackets, D forms with d. Residues, ends and D or L forms follow the SMILES beside them. 2Thi = N[C@@H](Cc1cccs1)C(=O)O; Cha = N[C@@H](CC1CCCCC1)C(=O)O; Cit = NC(=O)NCCC[C@H](N)C(=O)O; Phg = N[C@H](C(=O)O)c1ccccc1; Tle = CC(C)(C)[C@H](N)C(=O)O; Abu = CC[C@H](N)C(=O)O

Biological target: Beta-secretase 1 (Homo sapiens) (UniProt P56817)
Sequence (P56817 whole entry): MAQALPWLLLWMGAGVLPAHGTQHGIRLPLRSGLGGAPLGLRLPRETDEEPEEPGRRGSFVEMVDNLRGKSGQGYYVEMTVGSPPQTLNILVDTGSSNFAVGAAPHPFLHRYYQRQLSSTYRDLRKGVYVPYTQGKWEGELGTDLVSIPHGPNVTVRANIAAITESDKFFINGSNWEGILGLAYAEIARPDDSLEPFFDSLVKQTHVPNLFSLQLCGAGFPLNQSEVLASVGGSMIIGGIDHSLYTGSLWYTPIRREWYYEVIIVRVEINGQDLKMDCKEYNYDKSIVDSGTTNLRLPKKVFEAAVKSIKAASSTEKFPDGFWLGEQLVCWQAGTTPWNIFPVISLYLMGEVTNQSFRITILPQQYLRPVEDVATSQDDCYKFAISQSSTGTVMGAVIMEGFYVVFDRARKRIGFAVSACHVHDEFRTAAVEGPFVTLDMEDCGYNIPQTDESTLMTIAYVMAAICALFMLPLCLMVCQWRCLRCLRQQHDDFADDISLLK
Assay: Activity of recombinant BACE assessed as substrate cleavage at 300 uM after 3 hrs by HPLC analysis
How it was run: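 Individually synthesized, purified substrates at 300 µM in 40 mM AcONa buffer, pH 4.5, 37 °C. rBACE1 used at 60 nM (P1, P4 substrates), 30 nM (P2, P3 substrates) or 10 nM (P1' substrates and the dodecapeptide). Aliquots taken at 0, 1 and 3 h, quenched with 7 M GuHCl, and the decrease in each substrate peak monitored by HPLC.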

Activity | Structure (SMILES)
Active | CC[C@H](C)[C@H](N)C(=O)N[C@@H](CO)C(=O)N[C@@H](CCC(=O)O)C(=O)N[C@H](C(=O)N[C@@H](CC(N)=O)C(=O)N[C@@H](CC(C)C)C(=O)N[C@@H](CC(=O)O)C(=O)N[C@@H](C)C(=O)N[C@@H](CCC(=O)O)C(=O)N[C@@H](Cc1ccccc1)C(=O)N[C@@H](CCCNC(=N)N)C(=O)N[C@@H](Cc1cnc[nH]1)C(N)=O)[C@@H](C)CC (H-ISEINLDAEFRH-NH2)
Active | CC[C@H](C)[C@H](N)C(=O)N[C@@H](CO)C(=O)N[C@@H](CCC(=O)O)C(=O)N[C@H](C(=O)N[C@@H](CC(=O)O)C(=O)N[C@@H](CC(C)C)C(=O)N[C@@H](CC(=O)O)C(=O)N[C@@H](C)C(=O)N[C@@H](CCC(=O)O)C(=O)N[C@@H](Cc1ccccc1)C(=O)N[C@@H](CCCNC(=N)N)C(=O)N[C@@H](Cc1cnc[nH]1)C(N)=O)C(C)C (H-ISEVDLDAEFRH-NH2)
Active | CC[C@H](C)[C@H](N)C(=O)N[C@@H](CO)C(=O)N[C@@H](CCC(=O)O)C(=O)N[C@H](C(=O)N[C@@H](CCSC)C(=O)N[C@@H](CC(C)C)C(=O)N[C@@H](CC(=O)O)C(=O)N[C@@H](C)C(=O)N[C@@H](CCC(=O)O)C(=O)N[C@@H](Cc1ccccc1)C(=O)N[C@@H](CCCNC(=N)N)C(=O)N[C@@H](Cc1cnc[nH]1)C(N)=O)C(C)C (H-ISEVMLDAEFRH-NH2)
Active | CC[C@H](C)[C@H](N)C(=O)N[C@@H](CO)C(=O)N[C@@H](CCC(=O)O)C(=O)N[C@H](C(=O)N[C@@H](CC(N)=O)C(=O)N[C@@H](CC(=O)O)C(=O)N[C@@H](CC(=O)O)C(=O)N[C@@H](C)C(=O)N[C@@H](CCC(=O)O)C(=O)N[C@@H](Cc1ccccc1)C(=O)N[C@@H](CCCNC(=N)N)C(=O)N[C@@H](Cc1cnc[nH]1)C(N)=O)C(C)C (H-ISEVNDDAEFRH-NH2)
Active | CC[C@H](C)[C@H](N)C(=O)N[C@@H](CO)C(=O)N[C@@H](CCC(=O)O)C(=O)N[C@H](C(=O)N[C@@H](CC(N)=O)C(=O)N[C@@H](CCSC)C(=O)N[C@@H](CC(=O)O)C(=O)N[C@@H](C)C(=O)N[C@@H](CCC(=O)O)C(=O)N[C@@H](Cc1ccccc1)C(=O)N[C@@H](CCCNC(=N)N)C(=O)N[C@@H](Cc1cnc[nH]1)C(N)=O)C(C)C (H-ISEVNMDAEFRH-NH2)

Biological target: Beta-secretase 1 (Homo sapiens) (UniProt P56817)
Assay: Activity of recombinant BACE assessed as retention time of substrate by HPLC method

Structure (SMILES) | retention time [h]
CC[C@H](C)[C@H](N)C(=O)N[C@@H](CO)C(=O)N[C@@H](CCC(=O)O)C(=O)N[C@H](C(=O)N[C@@H](CC(=O)O)C(=O)N[C@@H](CC(C)C)C(=O)N[C@@H](CC(=O)O)C(=O)N[C@@H](C)C(=O)N[C@@H](CCC(=O)O)C(=O)N[C@@H](Cc1ccccc1)C(=O)N[C@@H](CCCNC(=N)N)C(=O)N[C@@H](Cc1cnc[nH]1)C(N)=O)C(C)C (H-ISEVDLDAEFRH-NH2) | 0.49
CC[C@H](C)[C@H](N)C(=O)N[C@@H](CO)C(=O)N[C@@H](CCC(=O)O)C(=O)N[C@H](C(=O)N[C@@H](CCSC)C(=O)N[C@@H](CC(C)C)C(=O)N[C@@H](CC(=O)O)C(=O)N[C@@H](C)C(=O)N[C@@H](CCC(=O)O)C(=O)N[C@@H](Cc1ccccc1)C(=O)N[C@@H](CCCNC(=N)N)C(=O)N[C@@H](Cc1cnc[nH]1)C(N)=O)C(C)C (H-ISEVMLDAEFRH-NH2) | 0.521
CC[C@H](C)[C@H](N)C(=O)N[C@@H](CO)C(=O)N[C@@H](CCC(=O)O)C(=O)N[C@H](C(=O)N[C@H](C(=O)N[C@@H](CC(C)C)C(=O)N[C@@H](CC(=O)O)C(=O)N[C@@H](C)C(=O)N[C@@H](CCC(=O)O)C(=O)N[C@@H](Cc1ccccc1)C(=O)N[C@@H](CCCNC(=N)N)C(=O)N[C@@H](Cc1cnc[nH]1)C(N)=O)c1ccccc1)C(C)C (H-ISEV[Phg]LDAEFRH-NH2) | 0.541
CC[C@H](C)[C@H](N)C(=O)N[C@@H](CO)C(=O)N[C@@H](CCC(=O)O)C(=O)N[C@H](C(=O)N[C@H](C(=O)N[C@@H](CC(C)C)C(=O)N[C@@H](CC(=O)O)C(=O)N[C@@H](C)C(=O)N[C@@H](CCC(=O)O)C(=O)N[C@@H](Cc1ccccc1)C(=O)N[C@@H](CCCNC(=N)N)C(=O)N[C@@H](Cc1cnc[nH]1)C(N)=O)C(C)(C)C)C(C)C (H-ISEV[Tle]LDAEFRH-NH2) | 0.531

Next, values leading:

retention time [h] | Structure (SMILES)
0.517 | CC[C@H](C)[C@H](N)C(=O)N[C@@H](CO)C(=O)N[C@@H](CCC(=O)O)C(=O)N[C@H](C(=O)N[C@@H](CC(N)=O)C(=O)N[C@@H](CC(C)C)C(=O)N[C@@H](CC(=O)O)C(=O)N[C@@H](C)C(=O)N[C@@H](CCC(=O)O)C(=O)N[C@@H](Cc1ccccc1)C(=O)N[C@@H](CCCNC(=N)N)C(=O)N[C@@H](Cc1cnc[nH]1)C(N)=O)[C@@H](C)CC (H-ISEINLDAEFRH-NH2)
0.533 | CC[C@H](C)[C@H](N)C(=O)N[C@@H](CO)C(=O)N[C@@H](CCC(=O)O)C(=O)N[C@@H](Cc1cccs1)C(=O)N[C@@H](CC(N)=O)C(=O)N[C@@H](CC(C)C)C(=O)N[C@@H](CC(=O)O)C(=O)N[C@@H](C)C(=O)N[C@@H](CCC(=O)O)C(=O)N[C@@H](Cc1ccccc1)C(=O)N[C@@H](CCCNC(=N)N)C(=O)N[C@@H](Cc1cnc[nH]1)C(N)=O (H-ISE[2Thi]NLDAEFRH-NH2)
0.47 | CC[C@H](NC(=O)[C@H](CCC(=O)O)NC(=O)[C@H](CO)NC(=O)[C@@H](N)[C@@H](C)CC)C(=O)N[C@@H](CC(N)=O)C(=O)N[C@@H](CC(C)C)C(=O)N[C@@H](CC(=O)O)C(=O)N[C@@H](C)C(=O)N[C@@H](CCC(=O)O)C(=O)N[C@@H](Cc1ccccc1)C(=O)N[C@@H](CCCNC(=N)N)C(=O)N[C@@H](Cc1cnc[nH]1)C(N)=O (H-ISE[Abu]NLDAEFRH-NH2)
0.592 | CC[C@H](C)[C@H](N)C(=O)N[C@@H](CO)C(=O)N[C@@H](CCC(=O)O)C(=O)N[C@@H](CC1CCCCC1)C(=O)N[C@@H](CC(N)=O)C(=O)N[C@@H](CC(C)C)C(=O)N[C@@H](CC(=O)O)C(=O)N[C@@H](C)C(=O)N[C@@H](CCC(=O)O)C(=O)N[C@@H](Cc1ccccc1)C(=O)N[C@@H](CCCNC(=N)N)C(=O)N[C@@H](Cc1cnc[nH]1)C(N)=O (H-ISE[Cha]NLDAEFRH-NH2)
0.438 | CC[C@H](C)[C@H](N)C(=O)N[C@@H](CO)C(=O)N[C@@H](CCC(=O)O)C(=O)N[C@@H](CCCNC(N)=O)C(=O)N[C@@H](CC(N)=O)C(=O)N[C@@H](CC(C)C)C(=O)N[C@@H](CC(=O)O)C(=O)N[C@@H](C)C(=O)N[C@@H](CCC(=O)O)C(=O)N[C@@H](Cc1ccccc1)C(=O)N[C@@H](CCCNC(=N)N)C(=O)N[C@@H](Cc1cnc[nH]1)C(N)=O (H-ISE[Cit]NLDAEFRH-NH2)
